We go through 22 molecules from PubChem BioAssay.

Results filed as inconclusive are left out. Activity calls are given as the source filed them.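 How the source made its calls, unless noted: active means inhibition over a set limit, the all-compound mean plus 3 SD, in both replicate runs; inconclusive means over that limit in just one replicate run; inactive means at or under that limit in both runs.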

The nature of assay [1]: S. cerevisiae growth inhibition in permissive medium (OD615), pilot counter-assay for S. cerevisiae lifespan shortening project, permissive growth control (AID 705;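 active means growth inhibition above 25% in both replicates, a cutoff set 3 SD above the mean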). The conditions noted are these: OD615, 24 h, at 10 µM, hits give high values. In a few lines:
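System: S. cerevisiae with engineered DeaD lifespan system / Measured by: absorbance (optical density) at 615 nm / Read-out: reduction in yeast growth (OD615) / Times: 4 h cell pre-growth, 24 h exposure at 30 °C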

Assay [2] can be described thus: S. cerevisiae growth inhibition in restrictive medium, OD615, pilot screen, restrictive growth control, yeast lifespan reduction project (AID 706;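 active means growth inhibition above a set limit, 3 SD over mean compound inhibition, in both replicates, cut at about 43% in these data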;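 further: modified DeaD lifespan yeast strain shifted to restrictive glucose medium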). The conditions noted are these: OD615, 48 h, at 10 µM, hits give high values. In outline:
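System: Engineered S. cerevisiae DeaD strain | Buffer or medium: Glucose-based CSMM-D restrictive medium | Schedule: 4 h pre-incubation, 48 h exposure at 30 °C | Technique: Optical density at 615 nm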

A short description of assay [3]: doxorubicin toxicity protection in MRP-1 cells – H69AR cells, CellTiter-Glo, duplicate, MRP-1 activator project, pilot screen (AID 807;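 active means viability increase at or above a cutoff of the median across tested compounds plus 3 SD, cut at about 8.5% in these data, passing the limit was not always enough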;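 further: compound pretreatment 18-22 h then 72 h combined with doxorubicin; 0% = doxorubicin alone and 100% = vehicle without doxorubicin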). The conditions noted are these: H69AR viability with doxorubicin, CellTiter-Glo luminescence; at 10 µM; hits give high values. In general terms: Cellular ATP, detected with luciferase, serves as a proxy for viable cell number.
Assay [4] in a line: viability of HCT116 without oncogenic beta-catenin – human colon tumor cells, pilot screen (AID 823;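 active means cell viability at or below a set limit in both duplicate runs, the limit being the all-compound median minus 4 SD, cut at about 23% in these data, passing the limit was not always enough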;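 further: 0% = wells killed by 20 µM Hyamine and 100% = untreated DMSO cell wells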). The following applies: HCT116 beta-catenin knockout viability, CellTiter-Glo, 60 h; at 10 µM; hits give low values.
The nature of assay [5]: viability of PTEN-null HCT116 cells – cell-based, HCT116 clonal line, CellTiter-Glo, pilot screen (AID 824;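 active means viability at or below 27.92% in each of two runs, the all-compound median minus 4 SD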;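 further: 0% = 20 µM Hyamine control and 100% = vehicle cell control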). The conditions noted are these: HCT116 PTEN-deleted viability, 60 h, at 10 µM, hits give low values.
The nature of assay [6]: RAM pathway blockade in budding yeast – dse1pr::URA3 reporter, 5-FOA selection, pilot screen (AID 869).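 Further: 0% = DMSO wells with no growth and 100% = 10 µM 1-NA-PP1 with full growth; RAM network block rescues cells from 5-FOA so hits raise OD615 growth.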 The conditions noted are these: S. cerevisiae dse1pr::URA3 5-FOA growth, OD615, 2 d; at 10 µM; hits give high values; strain carries analog-sensitive mutant Cbk1 kinase.
Assay [7] can be described thus: RAM signaling pathway blockade in yeast – S. cerevisiae, Pdr1DBD-CYC8 efflux-inhibited sensitized strain, primary screen (AID 1298;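 active means RAM network inhibition above 8.4% in each of two replicates, 3 SD over the compound average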;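 further: 0% = DMSO untreated cells without growth and 100% = 10 µM 1-NA-PP1 full growth; higher means more yeast growth rescued from 5-FOA killing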). The conditions noted are these: S. cerevisiae cbk1-as DSE1-URA3 strain, 5-FOA growth OD615, 2 d; at 50 µM; hits give high values.

By viability is commonly meant a read-out of living cells in per cent, often relative to untreated cells. A word on the inhibition: it is the drop in the measured response relative to a control, in per cent. For `COC(=O)C1=C(C)NC(=O)NC1c1cn(-c2ccccc2)nc1-c1cccs1` (centres undefined), the growth inhibition in assay [1] was 1.5% (inactive); in assay [2], 7.83% (inactive). Moreover, the viability increase in assay [3] was -1.94% (inactive). Moreover, the results for the viability in assay [4] and in assay [5] were 85.6% (inactive) and 82.4% (inactive), respectively. The inhibition in assay [6] was 2.37% (inactive). The RAM network inhibition in assay [7] was 5.72% (inactive).

Regarding `O=C(CSc1ccccn1)c1ccc(F)cc1`, the values for the growth inhibition in assay [1] and in assay [2] were 10.7% (inactive) and 17.6% (inactive), respectively. Moreover, the viability increase in assay [3] was -0.02% (inactive). For the same molecule, the viability is 100% (inactive) in assay [4] and 102% (inactive) in assay [5]. Further, in assay [6], the inhibition is 2.88% (inactive). In addition, the RAM network inhibition in assay [7] was 1.72% (inactive).

Consider `Nc1nonc1C(=O)NCCc1ccccc1`, for which the growth inhibition in assay [1] is -6.66% (inactive); in assay [2] it was 6.3% (inactive). In assay [3], the viability increase was -0.05% (inactive). In addition, the viability was 116% (inactive) in assay [4] and 99.6% (inactive) in assay [5]. For the same molecule, in assay [6], the inhibition was 0.71% (inactive). Besides, the RAM network inhibition in assay [7] is -0.76% (inactive).

In the case of `Cc1c(N=Cc2ccco2)c(=O)n(-c2ccccc2)n1C`, the growth inhibition in assay [1] was -11.1% (inactive); in assay [2] it was -8.96% (inactive). In addition, the viability increase in assay [3] is -1.15% (inactive). The viability is 93.8% (inactive) in assay [4] and 96.7% (inactive) in assay [5]. The inhibition in assay [6] was 1.39% (inactive). The RAM network inhibition in assay [7] was 0.89% (inactive).

With `CC1CCCN(c2ncnc3c2cnn3-c2ccc(Cl)cc2)C1` (centres undefined), the growth inhibition in assay [1] is -6.17% (inactive); in assay [2], -16.3% (inactive). Further, the viability increase in assay [3] was 0.48% (inactive). The viability in assay [4] was 76% (inactive); in assay [5], 79.3% (inactive). Besides, the inhibition in assay [6] was -1.04% (inactive). Also, the RAM network inhibition in assay [7] is 4.37% (inactive).

For the molecule `CN(CCO)c1ncnc2nc[nH]c12`, the growth inhibition was -10.4% (inactive) in assay [1] and -7.77% (inactive) in assay [2]. In assay [3], the viability increase is 0.3% (inactive). Further, the viability is 104% (inactive) in assay [4] and 93.2% (inactive) in assay [5]. Besides, in assay [6], the inhibition was 1.36% (inactive). Further, in assay [7], the RAM network inhibition is 1.71% (inactive).

Regarding `CC12CC(NC(=O)N1CCc1ccccc1)c1ccccc1O2` (centres undefined), the growth inhibition in assay [1] was -8.73% (inactive); in assay [2] it was -25% (inactive). The viability increase in assay [3] was -3.43% (inactive). Moreover, the results for the viability in assay [4] and in assay [5] were 74.9% (inactive) and 73.8% (inactive), respectively. Further, the inhibition in assay [6] was 1.45% (inactive). Also, the RAM network inhibition in assay [7] is 5.31% (inactive).

As to `CCOC(=O)c1c(N)sc(C(N)=O)c1C`, the results for the growth inhibition in assay [1] and in assay [2] were -17.3% (inactive) and -8.77% (inactive), respectively. Moreover, the viability increase in assay [3] was -1.19% (inactive). The viability is 95.3% (inactive) in assay [4] and 97.3% (inactive) in assay [5]. For the same molecule, the inhibition in assay [6] is 1.25% (inactive). Besides, in assay [7], the RAM network inhibition was 0.78% (inactive).

`c1ccc(-c2ccc(-c3nc(-c4cccnc4)no3)cc2)cc1`: the growth inhibition in assay [1] is 16.4% (inactive); in assay [2], 20% (inactive). Also, the viability increase in assay [3] is -0.01% (inactive). In addition, the values for the viability in assay [4] and in assay [5] were 80.8% (inactive) and 89.3% (inactive), respectively. Besides, the inhibition in assay [6] was 0.455% (inactive). Besides, the RAM network inhibition in assay [7] is -0.01% (inactive).

As to `C=C(C)Cn1c(N2CCCC2)nc2c1c(=O)[nH]c(=O)n2C`, the growth inhibition in assay [1] is -1.91% (inactive); in assay [2], -5.8% (inactive). Moreover, in assay [3], the viability increase is -1.97% (inactive). Also, the viability in assay [4] is 108% (inactive); in assay [5] it was 96.6% (inactive). Also, the inhibition in assay [6] is 1.32% (inactive). Moreover, the RAM network inhibition in assay [7] is 2.05% (inactive).

On to `CC(C)CCNC(=O)c1ccc2c(c1)N(Cc1ccccc1)C(=O)CS2=O` (centres undefined), for which the growth inhibition in assay [1] was -0.755% (inactive); in assay [2] it was 4.24% (inactive). Besides, in assay [3], the viability increase is 1.95% (inactive). Besides, the results for the viability in assay [4] and in assay [5] were 104% (inactive) and 94% (inactive), respectively. Also, in assay [6], the inhibition was 0.275% (inactive). In addition, the RAM network inhibition in assay [7] was 1.41% (inactive).

As for `CCCn1c(CNC(=O)c2cccs2)nc2ccccc21`, the growth inhibition in assay [1] is -9.53% (inactive); in assay [2], -7.64% (inactive). The viability increase in assay [3] was -1.28% (inactive). The viability was 101% (inactive) in assay [4] and 103% (inactive) in assay [5]. Further, in assay [6], the inhibition was 2.32% (inactive). Besides, the RAM network inhibition in assay [7] was 2.11% (inactive).

On to `CCSc1nnc(Cn2c(=O)sc3ccccc32)n1-c1ccccc1C`, for which the growth inhibition is -2.14% (inactive) in assay [1] and -4.08% (inactive) in assay [2]. Moreover, the viability increase in assay [3] was -1.61% (inactive). For the same molecule, the viability in assay [4] is 93.9% (inactive); in assay [5], 89.7% (inactive). In assay [6], the inhibition is 1.61% (inactive). For the same molecule, the RAM network inhibition in assay [7] is 8.51% (inactive).

For the molecule `Clc1ccc(OCc2nnc(-c3ccccc3Br)o2)c(Cl)c1`, the growth inhibition was -11.4% (inactive) in assay [1] and -17% (inactive) in assay [2]. For the same molecule, the viability increase in assay [3] was -0.17% (inactive). For the same molecule, the viability is 95.9% (inactive) in assay [4] and 89.3% (inactive) in assay [5]. Further, the inhibition in assay [6] was 6% (active). Besides, the RAM network inhibition in assay [7] is 14% (inactive).

Consider `CN(CCNC(=O)C1CC(=O)N(C2CCCC2)C1)Cc1ccccc1` (centres undefined), for which the growth inhibition was -2.86% (inactive) in assay [1] and 0.485% (inactive) in assay [2]. Further, in assay [3], the viability increase was -0.98% (inactive). Moreover, the viability in assay [4] was 98.6% (inactive); in assay [5], 98.3% (inactive). For the same molecule, the inhibition in assay [6] was 0.74% (inactive). In assay [7], the RAM network inhibition is 0.52% (inactive).

Take `CCOC(=O)c1cccc(NC(=O)CCS(=O)(=O)c2cccc3nsnc23)c1`: the growth inhibition in assay [1] was -0.82% (inactive); in assay [2] it was -22% (inactive). Also, the viability increase in assay [3] was -3.74% (inactive). Moreover, the results for the viability in assay [4] and in assay [5] were 100% (inactive) and 97% (inactive), respectively. For the same molecule, the inhibition in assay [6] was 0.99% (inactive). In addition, the RAM network inhibition in assay [7] is 2.43% (inactive).

Consider `CCOc1cccc(-c2nc(C(N)=O)c3[nH]c(=O)n(-c4cccc(Cl)c4)c3n2)c1O`, for which the growth inhibition in assay [1] was -2.52% (inactive); in assay [2], -7.1% (inactive). Besides, the viability increase in assay [3] was -2.06% (inactive). Moreover, the viability is 101% (inactive) in assay [4] and 93.1% (inactive) in assay [5]. Further, the inhibition in assay [6] is 0.85% (inactive). Further, the RAM network inhibition in assay [7] was 2.67% (inactive).

Take `Nc1ccccc1-c1nnc(SCc2ccccc2F)[nH]c1=O`: the growth inhibition was -8.6% (inactive) in assay [1] and 6.34% (inactive) in assay [2]. The viability increase in assay [3] was 2.02% (inactive). The viability in assay [4] is 95.9% (inactive); in assay [5], 89.9% (inactive). The inhibition in assay [6] was 0.695% (inactive). Besides, in assay [7], the RAM network inhibition was 4.24% (inactive).

On to `Cc1ccccc1-n1c(Cn2c(=O)sc3ccccc32)nnc1SCC(=O)NCC1CCCO1` (centres undefined), for which the growth inhibition in assay [1] is -3.68% (inactive); in assay [2], -12.2% (inactive). Besides, the viability increase in assay [3] is 0% (inactive). For the same molecule, the viability in assay [4] is 100% (inactive); in assay [5] it was 97.9% (inactive). Further, the inhibition in assay [6] was 0.82% (inactive). Also, the RAM network inhibition in assay [7] was 3.19% (inactive).

As for `O=C(c1cc2c(ccc3ccccc32)oc1=O)N1CCN(CCO)CC1`, the values for the growth inhibition in assay [1] and in assay [2] were -9.81% (inactive) and -3.65% (inactive), respectively. Also, in assay [3], the viability increase is -2.23% (inactive). Besides, the viability in assay [4] was 88.8% (inactive); in assay [5], 93.7% (inactive). In addition, the inhibition in assay [6] is 3.29% (inactive). The RAM network inhibition in assay [7] was -1.69% (inactive).

Take `O=S(=O)(c1cccs1)N1CCCc2ccccc21`: the growth inhibition was -13.1% (inactive) in assay [1] and -18.4% (inactive) in assay [2]. Further, the viability increase in assay [3] was -2.75% (inactive). The values for the viability in assay [4] and in assay [5] were 83.5% (inactive) and 83.8% (inactive), respectively. Also, the inhibition in assay [6] was 1.71% (inactive). Moreover, the RAM network inhibition in assay [7] is 3.38% (inactive).

On to `CCCc1cc(C(=O)NCC(C)C)no1`, for which the values for the growth inhibition in assay [1] and in assay [2] were -3.57% (inactive) and 13.8% (inactive), respectively. Further, the viability increase in assay [3] is 0.64% (inactive). The viability in assay [4] is 109% (inactive); in assay [5], 101% (inactive). Besides, the inhibition in assay [6] is 1.85% (inactive). In addition, the RAM network inhibition in assay [7] was 1.2% (inactive).
